Measured values: ChEMBL document CHEMBL1134346, “Labeling and evaluation of N-[11C]methylated quinoline-2-carboxamides as potential radioligands for visualization of peripheral benzodiazepine receptors” (J Med Chem, 2001)

Key:
Rattus norvegicus [1] = species on record: Rattus norvegicus; test: Tissue (pituitary) distribution in Albino male CD rats after 30 minutes expressed as percent of injected dose per gram of organ.; type: ADME, organism-based, Pituitary gland; settings: in vivo, 0.5 h
How it was run: (§1)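 Male albino CD rats (225-250 g) received the 11C-labelled radioligand in saline by tail-vein injection. Three rats per time point were decapitated under light ether anaesthesia at 5, 15, 30, 60 or 90 min. Blood was collected heparinized and plasma separated by centrifugation. The pituitary was dissected from the brain. Lung, liver (three-lobe pieces) and right deltoid muscle were sampled, washed in cold saline, gamma-counted and weighed. Results are %I.D./g.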

Rattus norvegicus [2] = species on record: Rattus norvegicus; test: Tissue (lung) distribution in Albino male CD rats after 5 minutes expressed as percent of injected dose per gram of organ.; type: ADME, organism-based; settings: in vivo; how it was run: as §1
Rattus norvegicus [3] = species on record: Rattus norvegicus; test: Tissue (plasma) distribution in Albino male CD rats after 5 minutes expressed as percent of injected dose per gram of organ.; type: ADME, organism-based; settings: in vivo; how it was run: as §1
Rattus norvegicus [4] = species on record: Rattus norvegicus; test: Tissue (adrenal gland) distribution in Albino male CD rats after 30 minutes expressed as percent of injected dose per gram of organ.; type: ADME, organism-based; settings: in vivo, 0.5 h
How it was run: (§2)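 Radioligand given in saline into tail vein of male albino CD rats (225-250 g); 100-200 µCi per animal, 1-2 Ci/µmol at injection depending on radioligand. Three rats per time point were decapitated under light ether anaesthesia. Blood, plasma, brain regions and washed organs were weighed and gamma-counted. Uptake is %I.D./g tissue, mean ± SD.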

Rattus norvegicus [5] = species on record: Rattus norvegicus; test: Tissue (spleen) distribution in Albino male CD rats after 30 minutes expressed as percent of injected dose per gram of organ.; type: ADME, organism-based; settings: in vivo, 0.5 h; how it was run: as §1
Rattus norvegicus [6] = species on record: Rattus norvegicus; test: Tissue (muscle) distribution in Albino male CD rats after 60 minutes expressed as percent of injected dose per gram of organ.; type: ADME, organism-based; settings: in vivo, 1 h; how it was run: as §1
Rattus norvegicus [7] = species on record: Rattus norvegicus; test: Tissue (testicle) distribution in Albino male CD rats after 30 minutes expressed as percent of injected dose per gram of organ.; type: ADME, organism-based; settings: in vivo, 0.5 h; how it was run: as §1
Rattus norvegicus [8] = species on record: Rattus norvegicus; test: Tissue (heart) concentration of radioactivity at 30 min post-injection into Albino male CD rats with vehicle.; type: ADME, organism-based; settings: in vivo, 0.5 h
How it was run: (§3)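 Separate groups of five rats received tail-vein PK 11195 (1.4-1.6 mg; 5 mg/kg) in 30 µL DMSO:EtOH 1:1, or vehicle alone, immediately before iv radioligand (90-170 µCi in saline, 0.9-1 Ci/µmol). Rats were decapitated at 30 min and tissues gamma-counted; values are %I.D./g.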

Rattus norvegicus [9] = species on record: Rattus norvegicus; test: Tissue (pituitary) distribution in Albino male CD rats after 60 minutes expressed as percent of injected dose per gram of organ.; type: ADME, organism-based, Pituitary gland; settings: in vivo, 1 h; how it was run: as §1
Rattus norvegicus [10] = species on record: Rattus norvegicus; test: Tissue (intestine) distribution in Albino male CD rats after 90 minutes expressed as percent of injected dose per gram of organ.; type: ADME, organism-based; settings: in vivo, 1.5 h; how it was run: as §2
Rattus norvegicus [11] = species on record: Rattus norvegicus; test: Tissue (adrenal gland) concentration of radioactivity at 30 min post-injection into Albino male CD rats with vehicle.; type: ADME, organism-based; settings: in vivo, 0.5 h; how it was run: as §3
Rattus norvegicus [12] = species on record: Rattus norvegicus; test: Tissue (muscle) concentration of radioactivity at 30 min post-injection into Albino male CD rats with vehicle.; type: ADME, organism-based; settings: in vivo, 0.5 h
How it was run: (§4)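 Blocking study in male albino CD rats, five per group. Immediately before the 11C radioligand (in saline, i.v. tail vein), rats received 30 µL tail-vein PK 11195 (5 mg/kg; 1.4-1.6 mg) in DMSO:EtOH 1:1, or vehicle. Rats were decapitated at 30 min. Tissues were dissected, washed, gamma-counted and weighed as in the biodistribution study. Results are %I.D./g.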

[13] = target: Translocator protein (Rattus norvegicus) (UniProt P16257); test: Tissue (spleen) concentration of radioactivity at 30 min post-injection into Albino male CD rats after pretreatment with cold PK 11195.; type: functional, tissue-based; how it was run: as §4
Rattus norvegicus [14] = species on record: Rattus norvegicus; test: Tissue (heart) distribution in Albino male CD rats after 15 minutes expressed as percent of injected dose per gram of organ.; type: ADME, organism-based; settings: in vivo, 0.25 h; how it was run: as §2
Rattus norvegicus [15] = species on record: Rattus norvegicus; test: Tissue (muscle) distribution in Albino male CD rats after 5 minutes expressed as percent of injected dose per gram of organ.; type: ADME, organism-based; settings: in vivo; how it was run: as §1
Rattus norvegicus [16] = species on record: Rattus norvegicus; test: Tissue (muscle) distribution in Albino male CD rats after 90 minutes expressed as percent of injected dose per gram of organ.; type: ADME, organism-based; settings: in vivo, 1.5 h; how it was run: as §1
Rattus norvegicus [17] = species on record: Rattus norvegicus; test: Tissue (liver) distribution in Albino male CD rats after 90 minutes expressed as percent of injected dose per gram of organ.; type: ADME, organism-based; settings: in vivo, 1.5 h; how it was run: as §1
Rattus norvegicus [18] = species on record: Rattus norvegicus; test: Tissue (liver) distribution in Albino male CD rats after 60 minutes expressed as percent of injected dose per gram of organ.; type: ADME, organism-based; settings: in vivo, 1 h; how it was run: as §1
[19] = target: Translocator protein (Rattus norvegicus) (UniProt P16257); test: Tissue (muscle) concentration of radioactivity at 30 min post-injection into Albino male CD rats after pretreatment with cold PK 11195.; type: functional; how it was run: as §4
Rattus norvegicus [20] = species on record: Rattus norvegicus; test: Tissue (heart) distribution in Albino male CD rats after 90 minutes expressed as percent of injected dose per gram of organ.; type: ADME, organism-based; settings: in vivo, 1.5 h; how it was run: as §2
Rattus norvegicus [21] = species on record: Rattus norvegicus; test: Tissue (adrenal gland) distribution in Albino male CD rats after 15 minutes expressed as percent of injected dose per gram of organ.; type: ADME, organism-based; settings: in vivo, 0.25 h; how it was run: as §2
Rattus norvegicus [22] = species on record: Rattus norvegicus; test: Tissue (blood) distribution in Albino male CD rats after 5 minutes expressed as percent of injected dose per gram of organ.; type: ADME, organism-based; settings: in vivo; how it was run: as §2
Rattus norvegicus [23] = species on record: Rattus norvegicus; test: Tissue (kidney) distribution in Albino male CD rats after 90 minutes expressed as percent of injected dose per gram of organ.; type: ADME, organism-based; settings: in vivo, 1.5 h; how it was run: as §2
Rattus norvegicus [24] = species on record: Rattus norvegicus; test: Tissue (lung) concentration of radioactivity at 30 min post-injection into Albino male CD rats with vehicle.; type: ADME, organism-based; settings: in vivo, 0.5 h; how it was run: as §4
[25] = target: Translocator protein (Rattus norvegicus) (UniProt P16257); test: Tissue (lung) concentration of radioactivity at 30 min post-injection into Albino male CD rats after pretreatment with cold PK 11195.; type: functional; how it was run: as §4
Rattus norvegicus [26] = species on record: Rattus norvegicus; test: Tissue (lung) distribution in Albino male CD rats after 60 minutes expressed as percent of injected dose per gram of organ.; type: ADME, organism-based; settings: in vivo, 1 h; how it was run: as §1
Rattus norvegicus [27] = species on record: Rattus norvegicus; test: Tissue (cortex) distribution in Albino male CD rats after 30 minutes expressed as percent of injected dose per gram of organ.; type: ADME, organism-based; settings: in vivo, 0.5 h; how it was run: as §2
[28] = target: Translocator protein (Rattus norvegicus) (UniProt P16257); test: Tissue (heart) concentration of radioactivity at 30 min post-injection into Albino male CD rats after pretreatment with cold PK 11195.; type: functional; how it was run: as §3
Rattus norvegicus [29] = species on record: Rattus norvegicus; test: Tissue (spleen) distribution in Albino male CD rats after 90 minutes expressed as percent of injected dose per gram of organ.; type: ADME, organism-based; settings: in vivo, 1.5 h
Rattus norvegicus [30] = species on record: Rattus norvegicus; test: Tissue (testicle) distribution in Albino male CD rats after 90 minutes expressed as percent of injected dose per gram of organ.; type: ADME, organism-based; settings: in vivo, 1.5 h
Rattus norvegicus [31] = species on record: Rattus norvegicus; test: Tissue (intestine) distribution in Albino male CD rats after 5 minutes expressed as percent of injected dose per gram of organ.; type: ADME, organism-based; settings: in vivo; how it was run: as §2
Rattus norvegicus [32] = species on record: Rattus norvegicus; test: Tissue (cerebellum) distribution in Albino male CD rats after 15 minutes expressed as percent of injected dose per gram of organ.; type: ADME, organism-based; settings: in vivo, 0.25 h; how it was run: as §2
Rattus norvegicus [33] = species on record: Rattus norvegicus; test: Tissue (cerebellum) distribution in Albino male CD rats after 5 minutes expressed as percent of injected dose per gram of organ.; type: ADME, organism-based; settings: in vivo; how it was run: as §2
Rattus norvegicus [34] = species on record: Rattus norvegicus; test: Tissue (testicle) distribution in Albino male CD rats after 15 minutes expressed as percent of injected dose per gram of organ.; type: ADME, organism-based; settings: in vivo, 0.25 h; how it was run: as §1
[35] = target: Translocator protein (Rattus norvegicus) (UniProt P16257); test: Tissue (kidney) concentration of radioactivity at 30 min post-injection into Albino male CD rats after pretreatment with cold PK 11195.; type: functional, tissue-based; how it was run: as §3
Rattus norvegicus [36] = species on record: Rattus norvegicus; test: Tissue (kidney) concentration of radioactivity at 30 min post-injection into Albino male CD rats with vehicle.; type: ADME, organism-based; settings: in vivo, 0.5 h; how it was run: as §3
Rattus norvegicus [37] = species on record: Rattus norvegicus; test: Tissue (plasma) distribution in Albino male CD rats after 30 minutes expressed as percent of injected dose per gram of organ.; type: ADME, organism-based; settings: in vivo, 0.5 h; how it was run: as §1
Rattus norvegicus [38] = species on record: Rattus norvegicus; test: Tissue (lung) distribution in Albino male CD rats after 30 minutes expressed as percent of injected dose per gram of organ.; type: ADME, organism-based; settings: in vivo, 0.5 h; how it was run: as §1
Rattus norvegicus [39] = species on record: Rattus norvegicus; test: Tissue (spleen) distribution in Albino male CD rats after 5 minutes expressed as percent of injected dose per gram of organ.; type: ADME, organism-based; settings: in vivo; how it was run: as §1
Rattus norvegicus [40] = species on record: Rattus norvegicus; test: Tissue (kidney) distribution in Albino male CD rats after 30 minutes expressed as percent of injected dose per gram of organ.; type: ADME, organism-based; settings: in vivo, 0.5 h; how it was run: as §2

Chain of Translocator protein (Rattus norvegicus) (P16257 whole entry, looked up): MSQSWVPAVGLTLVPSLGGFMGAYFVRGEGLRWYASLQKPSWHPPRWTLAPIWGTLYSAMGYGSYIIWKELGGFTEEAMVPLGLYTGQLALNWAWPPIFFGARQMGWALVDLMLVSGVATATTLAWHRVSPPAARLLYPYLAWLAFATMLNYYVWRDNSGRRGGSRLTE

Cc1c(C(=O)N(C)Cc2ccccc2)nc2ccccc2c1-c1ccccc1
I.D./g (Rattus norvegicus [1]): 0.3%
I.D./g (Rattus norvegicus [2]): 4%
I.D./g (Rattus norvegicus [3]): 0.16%
I.D./g (Rattus norvegicus [4]): 2.99%
I.D./g (Rattus norvegicus [5]): 1.46%
I.D./g (Rattus norvegicus [6]): 0.14%
I.D./g (Rattus norvegicus [7]): 0.13%
I.D./g (Rattus norvegicus [8]): 0.35%
I.D./g (Rattus norvegicus [9]): 0.36%
I.D./g (Rattus norvegicus [10]): 0.68%
I.D./g (Rattus norvegicus [11]): 0.62%
I.D./g (Rattus norvegicus [12]): 0.03%
I.D./g [13]: < 0.02%
I.D./g (Rattus norvegicus [14]): 2.62%
I.D./g (Rattus norvegicus [15]): 0.19%
I.D./g (Rattus norvegicus [16]): 0.21%
I.D./g (Rattus norvegicus [17]): 0.4%
I.D./g (Rattus norvegicus [18]): 0.41%
I.D./g [19]: > 0.02%
I.D./g (Rattus norvegicus [20]): 2.38%
I.D./g (Rattus norvegicus [21]): 2.29%
I.D./g (Rattus norvegicus [22]): 0.2%
I.D./g (Rattus norvegicus [23]): 1.34%
I.D./g (Rattus norvegicus [24]): 0.35%
I.D./g [25]: < 0.05%
I.D./g (Rattus norvegicus [26]): 1.48%
I.D./g (Rattus norvegicus [27]): 0.09%
I.D./g [28]: < 0.04%
I.D./g (Rattus norvegicus [29]): 1.56%
I.D./g (Rattus norvegicus [30]): 0.2%
I.D./g (Rattus norvegicus [31]): 0.3%
I.D./g (Rattus norvegicus [32]): 0.2%
I.D./g (Rattus norvegicus [33]): 0.25%
I.D./g (Rattus norvegicus [34]): 0.12%
I.D./g [35]: < 0.05%
I.D./g (Rattus norvegicus [36]): 0.19%
I.D./g (Rattus norvegicus [37]): 0.06%
I.D./g (Rattus norvegicus [38]): 2%
I.D./g (Rattus norvegicus [39]): 0.28%
I.D./g (Rattus norvegicus [40]): 1.05%
